Source: ChEMBL document CHEMBL1151206, “Glycosidase-inhibiting pyrrolidines and pyrrolizidines with a long side chain in Scilla peruviana” (J Nat Prod, 2004)

How the values were obtained:
[1] = Inhibition of almond beta-glucosidase by spectrophotometry; design: species or system Prunus dulcis
In short: (§1)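 Commercial enzyme assayed with the matching p-nitrophenyl glycoside (2 mM) in a 1 mL reaction, at pH 5.0 for the C. saccharolyticum and almond beta-glucosidases, pH 6.8 for bovine liver beta-galactosidase and pH 6.8 for yeast alpha-glucosidase. The reaction was stopped with 2 mL of 400 mM Na2CO3 and released p-nitrophenol was read at 400 nm. IC50 was determined.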

[2] = molecular target: Alpha-galactosidase (Coffea arabica) (UniProt Q42656); test: Inhibition of coffee bean alpha-galactosidase at 1000 uM by spectrophotometry
In short: (§2)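 Commercial enzymes (P. decumbens alpha-L-rhamnosidase at pH 4.5, bovine epididymis alpha-L-fucosidase at pH 5.5, coffee bean alpha-galactosidase at pH 6.5) were incubated with 2 mM p-nitrophenyl glycoside in a 1 mL reaction. The reaction was stopped with 2 mL of 400 mM Na2CO3 and p-nitrophenol was read at 400 nm.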

[3] = species: Rattus norvegicus; test: Inhibition of rat epididymis alpha-mannosidase at 1000 uM by spectrophotometry
In short: (§3)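 Enzyme source was rat epididymal fluid purified from epididymis, assayed at pH 5.2 with 2 mM of the relevant p-nitrophenyl glycoside in a 1 mL reaction. The reaction was stopped with 2 mL of 400 mM Na2CO3 and p-nitrophenol was measured at 400 nm.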

[4] = molecular target: T1, Beta-mannosidase (Rattus norvegicus) (UniProt Q4FZV0); test: Inhibition of rat epididymis beta-mannosidase at 1000 uM by spectrophotometry
T1 sequence (whole entry): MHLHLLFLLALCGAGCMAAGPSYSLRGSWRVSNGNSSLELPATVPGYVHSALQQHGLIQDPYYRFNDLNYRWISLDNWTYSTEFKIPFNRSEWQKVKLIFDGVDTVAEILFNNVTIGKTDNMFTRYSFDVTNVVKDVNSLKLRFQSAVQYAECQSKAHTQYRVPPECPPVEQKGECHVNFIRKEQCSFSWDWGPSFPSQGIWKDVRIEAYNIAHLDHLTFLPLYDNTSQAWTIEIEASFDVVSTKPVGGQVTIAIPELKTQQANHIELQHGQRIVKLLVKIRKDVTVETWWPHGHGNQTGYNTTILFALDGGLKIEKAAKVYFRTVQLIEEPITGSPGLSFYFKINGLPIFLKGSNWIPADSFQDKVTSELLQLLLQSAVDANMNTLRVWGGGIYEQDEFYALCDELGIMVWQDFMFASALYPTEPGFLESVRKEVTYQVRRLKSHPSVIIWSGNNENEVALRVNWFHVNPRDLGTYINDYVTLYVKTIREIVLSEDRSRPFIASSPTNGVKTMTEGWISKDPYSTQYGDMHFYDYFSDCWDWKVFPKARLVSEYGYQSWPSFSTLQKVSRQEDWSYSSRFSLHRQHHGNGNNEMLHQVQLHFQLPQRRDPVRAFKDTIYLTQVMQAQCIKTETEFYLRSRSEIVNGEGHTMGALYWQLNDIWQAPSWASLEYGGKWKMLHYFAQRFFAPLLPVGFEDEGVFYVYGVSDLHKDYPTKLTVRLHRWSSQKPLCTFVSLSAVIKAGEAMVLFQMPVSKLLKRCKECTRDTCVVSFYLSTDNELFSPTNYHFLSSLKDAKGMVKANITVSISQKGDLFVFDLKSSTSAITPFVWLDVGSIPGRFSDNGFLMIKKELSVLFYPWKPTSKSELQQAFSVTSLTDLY

[5] = tested on: Penicillium decumbens; test: Inhibition of Penicillium decumbens alpha-L-rhamnosidase at 1000 uM by spectrophotometry; in short: as §2
[6] = tested on: Oryza sativa; test: Inhibition of rice alpha-glucosidase at 1000 uM by spectrophotometry
[7] = Inhibition of yeast alpha-glucosidase by spectrophotometry; design: species or system Saccharomyces cerevisiae; in short: as §1
[8] = Inhibition of Caldocellum saccharolyticum beta-glucosidase by spectrophotometry; design: species or system Caldicellulosiruptor saccharolyticus; in short: as §1
[9] = molecular target: T2, Beta-galactosidase (Bos taurus, UniProt Q58D55); test: Inhibition of bovine liver beta-galactosidase by spectrophotometry; in short: as §1
T2 sequence (Q58D55 whole entry): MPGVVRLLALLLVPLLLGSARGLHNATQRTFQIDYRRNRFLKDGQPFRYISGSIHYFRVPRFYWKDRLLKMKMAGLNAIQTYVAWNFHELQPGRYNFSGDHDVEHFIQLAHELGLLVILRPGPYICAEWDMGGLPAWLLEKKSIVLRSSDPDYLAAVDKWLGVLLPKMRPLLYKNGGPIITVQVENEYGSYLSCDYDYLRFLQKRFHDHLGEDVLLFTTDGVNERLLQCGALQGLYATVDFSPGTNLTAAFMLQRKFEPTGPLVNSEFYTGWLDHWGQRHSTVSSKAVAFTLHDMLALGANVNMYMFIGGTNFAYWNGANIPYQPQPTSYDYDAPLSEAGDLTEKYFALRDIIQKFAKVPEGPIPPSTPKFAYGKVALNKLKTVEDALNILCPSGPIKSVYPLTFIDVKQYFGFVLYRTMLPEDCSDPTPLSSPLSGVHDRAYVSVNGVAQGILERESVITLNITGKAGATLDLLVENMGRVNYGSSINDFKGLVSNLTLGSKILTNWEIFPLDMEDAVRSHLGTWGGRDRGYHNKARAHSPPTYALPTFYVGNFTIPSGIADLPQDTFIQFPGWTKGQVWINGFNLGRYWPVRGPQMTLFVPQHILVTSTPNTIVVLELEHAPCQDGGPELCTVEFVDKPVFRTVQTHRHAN

[10] = species: Rattus norvegicus; test: Inhibition of rat epididymis beta-galactosidase at 1000 uM by spectrophotometry; in short: as §3
[11] = molecular target: T3, Tissue alpha-L-fucosidase (Bos taurus) (UniProt Q2KIM0); test: Inhibition of bovine epididymis alpha-L-fucosidase at 1000 uM by spectrophotometry; in short: as §2
T3 sequence (whole entry): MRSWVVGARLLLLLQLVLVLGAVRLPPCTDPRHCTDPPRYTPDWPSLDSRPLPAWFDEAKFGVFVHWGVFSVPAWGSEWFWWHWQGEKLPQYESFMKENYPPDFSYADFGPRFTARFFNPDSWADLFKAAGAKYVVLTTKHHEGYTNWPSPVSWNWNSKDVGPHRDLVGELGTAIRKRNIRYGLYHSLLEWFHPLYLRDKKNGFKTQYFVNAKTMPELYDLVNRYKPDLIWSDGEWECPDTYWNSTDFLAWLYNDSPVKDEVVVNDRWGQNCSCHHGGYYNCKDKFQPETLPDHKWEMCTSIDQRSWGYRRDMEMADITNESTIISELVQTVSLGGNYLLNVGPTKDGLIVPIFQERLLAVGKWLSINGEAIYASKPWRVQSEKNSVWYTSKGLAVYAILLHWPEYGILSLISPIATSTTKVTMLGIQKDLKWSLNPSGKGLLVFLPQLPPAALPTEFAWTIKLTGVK

[12] = tested on: Prunus dulcis; test: Inhibition of almond beta-glucosidase at 1000 uM by spectrophotometry
[13] = molecular target: T4, Lysosomal acid glucosylceramidase (Homo sapiens) (UniProt P04062); test: Inhibition of human placental beta-glucocerebrosidase at 1000 uM by spectrophotometry
T4 sequence (whole entry): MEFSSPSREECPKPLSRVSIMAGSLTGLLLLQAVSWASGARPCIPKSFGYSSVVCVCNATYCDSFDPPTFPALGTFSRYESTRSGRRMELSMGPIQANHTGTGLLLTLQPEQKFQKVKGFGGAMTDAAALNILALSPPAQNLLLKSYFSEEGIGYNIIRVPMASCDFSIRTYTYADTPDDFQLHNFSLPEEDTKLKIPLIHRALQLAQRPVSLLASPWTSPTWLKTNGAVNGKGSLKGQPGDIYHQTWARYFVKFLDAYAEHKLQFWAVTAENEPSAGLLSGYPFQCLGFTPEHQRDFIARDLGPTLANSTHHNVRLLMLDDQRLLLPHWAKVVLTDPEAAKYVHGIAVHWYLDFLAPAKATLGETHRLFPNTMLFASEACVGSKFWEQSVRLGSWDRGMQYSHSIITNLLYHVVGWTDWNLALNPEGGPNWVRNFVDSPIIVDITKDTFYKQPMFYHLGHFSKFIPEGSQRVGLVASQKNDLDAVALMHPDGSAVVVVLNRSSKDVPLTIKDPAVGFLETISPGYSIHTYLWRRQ

[14] = tested on: maltase-glucoamylase (Rattus norvegicus); test: Inhibition of rat intestinal maltase at 1000 uM by spectrophotometry
[15] = Inhibition of rice alpha-glucosidase by spectrophotometry; design: species or system Oryza sativa
[16] = molecular target: T5, Lysosomal acid glucosylceramidase (Homo sapiens, UniProt P04062); test: Inhibition of human placental beta-glucocerebrosidase by spectrophotometry
T5 sequence (P04062 whole entry): T4 sequence (whole entry)
In short: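 Human placental beta-glucocerebrosidase (Ceredase) was assayed at pH 5.5 with 2 mM p-nitrophenyl glycoside substrate in a 1 mL reaction. The reaction was stopped with 2 mL of 400 mM Na2CO3 and released p-nitrophenol was read at 400 nm.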

[17] = molecular target: T6, Beta-mannosidase (Rattus norvegicus, UniProt Q4FZV0); test: Inhibition of rat epididymis beta-mannosidase by spectrophotometry; in short: as §3
T6 sequence (Q4FZV0 whole entry): T1 sequence (whole entry)

Alpha-galactosidase (Coffea arabica), sequence (Q42656 16-378 limits assumed): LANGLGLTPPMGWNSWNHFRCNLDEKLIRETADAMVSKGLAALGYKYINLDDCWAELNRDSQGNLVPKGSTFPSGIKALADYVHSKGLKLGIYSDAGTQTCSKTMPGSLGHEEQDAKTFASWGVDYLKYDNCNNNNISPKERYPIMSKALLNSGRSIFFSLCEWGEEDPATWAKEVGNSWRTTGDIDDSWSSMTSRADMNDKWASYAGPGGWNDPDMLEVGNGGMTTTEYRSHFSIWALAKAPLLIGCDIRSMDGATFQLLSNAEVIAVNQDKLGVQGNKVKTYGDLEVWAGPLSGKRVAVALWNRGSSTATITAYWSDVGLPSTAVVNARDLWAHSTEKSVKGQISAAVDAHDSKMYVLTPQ

IC50 [1] [µM] | inhibition [2] [%] | inhibition [3] [%] | inhibition [5] [%] | IC50 [8] [µM] | IC50 [9] [µM] | inhibition [10] [%] | inhibition [11] [%] | Compound | IC50 [7] [µM] | other results
0.01 | – | – | – | – | – | – | – | O=C(CCCCO)CCCCCCC[C@@H](O)[C@H]1N[C@H](CO)[C@@H](O)[C@@H]1O | – | –
0.01 | – | – | – | – | – | – | – | OC[C@H]1N[C@H]([C@H](O)CCCC[C@@H]2CCC[C@]3(CCCO3)O2)[C@@H](O)[C@@H]1O | – | –
6.6 | < 50 | < 50 | < 50 | 0.08 | 0.09 | < 50 | < 50 | OCC(O)CCCCC(O)CC(O)CCC[C@@H](O)[C@H]1N[C@H](CO)[C@@H](O)[C@@H]1O (stereo partly drawn) | 220 | IC50 [15]: 265 µM; IC50 [16]: 970 µM; IC50 [17]: 9.3 µM

Further lines, the compound ahead of its results:

Compound | IC50 [1] [µM] | inhibition [2] [%] | inhibition [3] [%] | inhibition [5] [%] | IC50 [8] [µM] | IC50 [9] [µM] | inhibition [10] [%] | inhibition [11] [%] | IC50 [7] [µM] | other results
O=C(CCCO)CCCCCCCC[C@@H](O)[C@H]1N[C@H](CO)[C@@H](O)[C@@H]1O | 0.01 | – | – | – | – | – | – | – | – | –
CC(O)CC[C@@H]1C[C@@H](O)[C@@H]2[C@@H](O)[C@H](O)[C@@H](CO)N12 (stereo partly drawn) | – | < 50 | < 50 | < 50 | 200 | 320 | < 50 | < 50 | 6.6 | inhibition [4]: < 50%; inhibition [6]: < 50%; inhibition [12]: < 50%; inhibition [13]: < 50%; inhibition [14]: < 50%
OC[C@@H]1[C@@H](O)[C@H](O)[C@H]2[C@H](O)CCN21 | – | – | – | – | – | – | – | – | 95 | –
O=C(CCCCCCCC[C@@H](O)[C@H]1N[C@H](CO)[C@@H](O)[C@@H]1O)CCCO[C@@H]1O[C@H](CO)[C@@H](O)[C@H](O)[C@H]1O | 0.01 | – | – | – | – | – | – | – | – | –
CC(O)[C@@H](O)[C@H]1N[C@H](CO)[C@@H](O)[C@@H]1O (stereo partly drawn) | 120 | < 50 | < 50 | < 50 | 20 | 130 | < 50 | < 50 | 630 | IC50 [15]: 650 µM; IC50 [17]: 150 µM; inhibition [13]: < 50%; inhibition [14]: < 50%
